{"source": "PubChem BioAssay AID489031", "about": "(Sanford-Burnham Center for Chemical Genomics, 2010)", "note": "In all, about 330,000 compounds went through this assay and about 1,000 (0.3%) were called active.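 Rule for the calls: active = activity change at or below -40% at 20 µM; inactive = the rest.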 Only a selection was taken, and actives are over-represented in it overall.", "data": [{"molecular_target": "Apoptotic protease-activating factor 1 (Homo sapiens) (UniProt O14727)", "sequence (O14727 whole entry, looked up)": "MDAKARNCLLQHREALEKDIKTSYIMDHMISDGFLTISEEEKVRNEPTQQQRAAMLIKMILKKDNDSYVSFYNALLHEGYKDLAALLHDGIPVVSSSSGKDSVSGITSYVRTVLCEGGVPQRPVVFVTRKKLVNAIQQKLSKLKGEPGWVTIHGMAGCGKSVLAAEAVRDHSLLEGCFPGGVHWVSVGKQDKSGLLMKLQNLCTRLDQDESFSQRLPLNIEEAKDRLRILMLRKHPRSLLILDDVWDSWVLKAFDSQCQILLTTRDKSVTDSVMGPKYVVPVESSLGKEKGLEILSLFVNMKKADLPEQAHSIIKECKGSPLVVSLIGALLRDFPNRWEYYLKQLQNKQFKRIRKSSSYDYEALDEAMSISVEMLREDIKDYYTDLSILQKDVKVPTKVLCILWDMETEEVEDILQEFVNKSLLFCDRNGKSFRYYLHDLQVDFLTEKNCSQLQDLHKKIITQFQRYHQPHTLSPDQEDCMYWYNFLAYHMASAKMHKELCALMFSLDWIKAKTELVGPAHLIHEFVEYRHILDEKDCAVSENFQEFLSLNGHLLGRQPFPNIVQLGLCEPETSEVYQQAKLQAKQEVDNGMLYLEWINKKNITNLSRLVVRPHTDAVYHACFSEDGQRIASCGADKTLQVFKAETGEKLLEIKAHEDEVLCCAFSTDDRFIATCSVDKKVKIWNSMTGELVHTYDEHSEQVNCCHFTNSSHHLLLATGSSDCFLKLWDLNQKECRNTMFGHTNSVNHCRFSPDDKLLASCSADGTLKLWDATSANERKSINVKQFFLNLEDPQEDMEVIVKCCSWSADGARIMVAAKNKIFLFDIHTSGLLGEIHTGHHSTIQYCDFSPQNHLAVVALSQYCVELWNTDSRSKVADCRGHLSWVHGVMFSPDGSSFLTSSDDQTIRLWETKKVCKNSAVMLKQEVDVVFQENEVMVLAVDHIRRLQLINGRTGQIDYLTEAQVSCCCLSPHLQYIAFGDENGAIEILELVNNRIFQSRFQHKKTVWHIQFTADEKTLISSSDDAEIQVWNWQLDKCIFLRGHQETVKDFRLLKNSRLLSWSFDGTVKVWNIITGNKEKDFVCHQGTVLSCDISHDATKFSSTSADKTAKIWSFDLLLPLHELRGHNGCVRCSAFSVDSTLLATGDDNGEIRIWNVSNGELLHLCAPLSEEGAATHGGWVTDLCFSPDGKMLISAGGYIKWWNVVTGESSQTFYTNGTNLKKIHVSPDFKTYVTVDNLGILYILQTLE", "assay": "activators of human Apaf-1 apoptosome, primary screen, biochemical, DEVD-Rh110 fluorescence, uHTS (AID 489031)", "conditions": "Apaf-1 apoptosome caspase-3 activation, at 20 µM, stronger effect = lower value", "method_in_brief": "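Assay system – biochemical Apaf-1 apoptosome reconstitution · Medium – 20 mM HEPES buffer, pH 7.5, containing CHAPS and BSA · Incubation – 30 min preincubation, 50 min reaction, room temperature · Measured by – Caspase-3-released Rh110 fluorescence, 540 nm emission, 480 nm excitation · Read-out – Caspase-3 cleavage activity downstream of Apaf-1 activation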", "values": [{"smiles": "O=C(Nc1ccccc1F)c1ccccc1-c1ccccc1", "activity change, negative = activation": "-42.2% (active)"}, {"smiles": "Cc1ccc(N=C2NC(=O)/C(=C/C=C/c3ccco3)S2)cc1C", "activity change, negative = activation": "61.8% (inactive)"}, {"smiles": "N#Cc1c(N2CCCCC2)nc(N)c2c(N)nc(SCC(=O)O)cc12", "activity change, negative = activation": "96% (inactive)"}, {"smiles": "Nc1cc(C(F)(F)F)ccc1N1CCOCC1", "activity change, negative = activation": "-185% (active)"}, {"smiles": "COc1ccc(C2c3ccc(O)cc3Oc3ncn(CCCO)c(=N)c32)cc1OC", "note": "(stereo not drawn)", "activity change, negative = activation": "-43.4% (active)"}, {"smiles": "C#C[C@]1(O)CC[C@H]2[C@@H]3CCC4=CC(=O)CC[C@@H]4[C@H]3CC[C@@]21CC", "activity change, negative = activation": "1.24% (inactive)"}, {"smiles": "O=[N+]([O-])c1c(NCCO)cc(Sc2nc3ccccc3s2)c2nonc12", "activity change, negative = activation": "90.7% (inactive)"}, {"smiles": "CN(C)CCCN(C(=O)c1ccc(S(=O)(=O)N2CCCCCC2)cc1)c1nc2ccc(Br)cc2s1", "activity change, negative = activation": "60.4% (inactive)"}, {"smiles": "CC(C)N1CCC(NC(=O)Nc2ccccc2)CC1", "activity change, negative = activation": "-331% (active)"}, {"smiles": "C#CCOCCOCCOCCNc1nc(N2CCN(C(=O)CCCCCCCCCCNC(=O)[C@H]([C@@H](C)CC)n3cc(CCCCN=C(N)N)nn3)CC2)nc(N2CCN(C(=O)CCCCCCCCCCNC(=O)[C@H](CO)n3cc(CCCSC)nn3)CC2)n1", "activity change, negative = activation": "59.2% (inactive)"}, {"smiles": "Cc1ccc(-c2nc(SCC(=O)Nc3ccccc3OC(F)F)c3c(C)c(C(=O)O)sc3n2)cc1", "activity change, negative = activation": "-98.5% (active)"}, {"smiles": "C/C(=N\\NC(=O)CNc1cccc2ccccc12)c1ccc(Br)s1", "activity change, negative = activation": "90.2% (inactive)"}, {"smiles": "C#CCOCCOCCOCCNc1nc(N2CCN(C(=O)CCCCCCCCCCNC(=O)[C@H](CCCCN)n3cc(C)nn3)CC2)nc(N2CCN(C(=O)CCCCCCCCCCNC(=O)[C@H](CO)n3cc(CCCSC)nn3)CC2)n1", "activity change, negative = activation": "59.7% (inactive)"}, {"smiles": "C#CCOCCOCCOCCNc1nc(N2CCN(C(=O)C([C@@H](C)O)n3cc([C@@H](N)CCCCN)nn3)CC2)nc(N2CCN(C(=O)[C@H](CCCCN)n3cc(CN)nn3)CC2)n1", "note": "(stereo partly drawn)", "activity change, negative = activation": "42.2% (inactive)"}, {"smiles": "Oc1c(C=Nc2cccc3nsnc23)ccc2ccccc12", "activity change, negative = activation": "95.8% (inactive)"}, {"smiles": "CC(C)n1cnc2c(NCc3ccccc3)cc(OCC3CCN(C)CC3)cc21", "activity change, negative = activation": "96.4% (inactive)"}, {"smiles": "Oc1ccc(N=Cc2sc3ccccc3c2Cl)cc1", "activity change, negative = activation": "64.8% (inactive)"}, {"smiles": "CC1=NN(c2ccc(Cl)c(C(=O)O)c2)C(=O)/C1=C/c1ccc(-c2ccccc2[N+](=O)[O-])o1", "activity change, negative = activation": "42.9% (inactive)"}, {"smiles": "Cc1c(-c2nn(C)c(=O)c3ccccc23)oc2ccc(F)cc2c1=O", "activity change, negative = activation": "82% (inactive)"}, {"smiles": "Nc1ccc2nn(-c3ccc(Cl)cc3)nc2c1", "activity change, negative = activation": "83.8% (inactive)"}, {"smiles": "Cc1ccc2c(c1)C1CN(C)CCC1N2S(=O)(=O)c1ccc(Oc2ccc([N+](=O)[O-])cc2)cc1", "note": "(stereo not drawn)", "activity change, negative = activation": "59.9% (inactive)"}, {"smiles": "CCC(=O)Nc1c(S(=O)(=O)c2ccccc2)c2nc3ccccc3nc2n1Cc1ccccc1", "activity change, negative = activation": "49.2% (inactive)"}, {"smiles": "COc1ccc(N(CCC(=O)NCCc2ccccc2)S(=O)(=O)c2ccc(C)cc2C)cc1", "activity change, negative = activation": "54.9% (inactive)"}, {"smiles": "COc1ccccc1C1C(C#N)=C(N)Oc2c1c(-c1ccccc1)nn2-c1ccccc1", "note": "(stereo not drawn)", "activity change, negative = activation": "42.2% (inactive)"}, {"smiles": "O=C(N/N=C\\c1cccnc1)c1cc(-c2ccccc2)nc2c(Cl)cccc12", "activity change, negative = activation": "40.1% (inactive)"}, {"smiles": "CN(CCOc1ccc(CC2SC(=O)NC2=O)cc1)c1ccccn1", "note": "(stereo not drawn)", "activity change, negative = activation": "-0.067% (inactive)"}, {"smiles": "Clc1cccc(-c2nc3nc4ccccc4nc3n2Cc2ccco2)c1", "activity change, negative = activation": "-136% (active)"}, {"smiles": "CCN(CC(=O)NCc1cccs1)C(=O)c1cccc(S(=O)(=O)Nc2ccccc2OC)c1", "activity change, negative = activation": "60.2% (inactive)"}, {"smiles": "CN(C)S(=O)(=O)c1ccc2oc(SCC(=O)Nc3ccccc3F)nc2c1", "activity change, negative = activation": "61.1% (inactive)"}, {"smiles": "CC(C)OCCCNC(=S)N1CCC(C(=O)c2ccc3c(c2)OCCO3)CC1", "activity change, negative = activation": "-164% (active)"}, {"smiles": "Clc1ccc(C2=CSC3=Nc4cccc5cccc(c45)N23)cc1", "activity change, negative = activation": "90% (inactive)"}, {"smiles": "CC(C)n1cnc2c(NCc3ccccc3)cc(N[C@@H](CO)Cc3ccccc3)cc21", "activity change, negative = activation": "94.5% (inactive)"}, {"smiles": "C[C@@H](CN1CCC[C@H]1CN1C(N)=NC[C@@H]1Cc1ccccc1)N1C[C@@H](Cc2ccccc2)N(CCCC2CCCC2)C1=N", "activity change, negative = activation": "70.9% (inactive)"}, {"smiles": "NC(N)=N/N=C/c1ccc(OCc2ccc(Cl)cc2Cl)cc1", "activity change, negative = activation": "65.5% (inactive)"}, {"smiles": "O=C(Nc1cccc(C(F)(F)F)c1)c1cnccn1", "activity change, negative = activation": "-50.6% (active)"}, {"smiles": "CC(=O)NC(=S)NNC(=O)c1ccc(Br)cc1", "activity change, negative = activation": "-56.7% (active)"}, {"smiles": "CCCCNC(=O)C(C)N(CCN(C)C)C(=O)CCCN1C(=O)NC(c2ccc(Cl)cc2)C(C(=O)OCc2ccccc2)=C1C", "note": "(stereo not drawn)", "activity change, negative = activation": "57.1% (inactive)"}, {"smiles": "CC(=O)Nc1ccc(Nc2cc(C)nc(Nc3ccc(NC(C)=O)cc3)n2)cc1", "activity change, negative = activation": "46.2% (inactive)"}, {"smiles": "Cc1cc(NC(=O)c2cccc(N3C(=O)CCC3=O)c2)no1", "activity change, negative = activation": "-110% (active)"}, {"smiles": "CC(=O)CCC(=O)c1ccc2ccccc2c1", "activity change, negative = activation": "-178% (active)"}, {"smiles": "COc1ccc(S(=O)(=O)N2CCCCC2)cc1NC(=O)c1cc([N+](=O)[O-])ccc1N1CCOCC1", "activity change, negative = activation": "-42.8% (active)"}, {"smiles": "O=[N+]([O-])c1ccc2nc(-c3ccccn3)[nH]c2c1", "activity change, negative = activation": "-143% (active)"}, {"smiles": "CC(NC(=O)c1ccccc1SCC(=O)N1CCCC1)c1ccccc1", "note": "(stereo not drawn)", "activity change, negative = activation": "41.6% (inactive)"}, {"smiles": "CCCCCCCCCCOC(=O)Cn1c(COc2ccc(C)cc2)[n+](C)c2ccccc21", "activity change, negative = activation": "77.7% (inactive)"}, {"smiles": "Cc1oc2c(c1C(=O)N1CCOCC1)C(=O)c1ccccc1C2=O", "activity change, negative = activation": "65.9% (inactive)"}, {"smiles": "Cc1ccc(Nc2nc(CSc3nnc(-c4ccncc4)n3-c3ccccc3C)cs2)cc1", "activity change, negative = activation": "-54.9% (active)"}, {"smiles": "CCCC(=O)Nc1nc2ccc(NC(=O)c3c(F)c(F)c(OC)c(F)c3F)cc2s1", "activity change, negative = activation": "-393% (active)"}, {"smiles": "CC(=O)N(C1=C(Cl)C(=O)c2ccccc2C1=O)c1ccc(C(=O)O)cc1", "activity change, negative = activation": "89% (inactive)"}, {"smiles": "COc1ccc2c(c1)CCNC2Cc1ccc(OC)c(O)c1", "note": "(stereo not drawn)", "activity change, negative = activation": "-42.7% (active)"}, {"smiles": "CCOC(=O)N1CCC(c2cc(=O)n(-c3ccccc3)[nH]2)CC1", "activity change, negative = activation": "86.7% (inactive)"}, {"smiles": "CCOCCCNC(=O)c1c[nH]c2cc(C)ccc2c1=O", "activity change, negative = activation": "-152% (active)"}, {"smiles": "Clc1ccccc1CSc1nnc(-c2ccco2)c(-c2ccco2)n1", "activity change, negative = activation": "49.9% (inactive)"}, {"smiles": "Brc1ccc(/C=N/N2CCN(C3c4ccccc4-c4ccccc43)CC2)s1", "activity change, negative = activation": "-255% (active)"}]}]}
